In one series the test system is red blood cells of mice. In words: Hemolytic assay. The class given is cell-based. The conditions noted are these: 37 °C, 1 h, testing range up to 250 μg/mL.
Series [1] concerns E. coli biofilm formation. Nature of the series: Biofilm prevention study. The class given is cell-based. As to conditions: Escherichia coli, 48 h, read-out: Inhibition of E. coli biofilm formation.
Series [2] deals with E. coli. In words: Fluorescence microscopy. The class given is cell-based, Escherichia coli. The conditions noted are these: 2 × MIC, 2 h.
Series [3] relates to E. coli. In words: Time-kill study, E. coli. Type of series: cell-based, Escherichia coli. The conditions noted are these: concentrations of 24 and 48 μg/mL. Put shortly:
(§1)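 Overnight TSB cultures (37 °C, shaking) were subcultured 6 h to mid-log phase. Suspensions at 10^6 CFU/mL were exposed to the test compound at 37 °C for 10, 30, 60 and 120 min (E. coli 12, 24, 48 μg/mL; MRSA 6, 12, 24, 48 μg/mL). Untreated bacteria served as controls. Samples were diluted (MRSA 10^2-fold, E. coli 10^4-fold) and plated on TSB agar for 20 h at 37 °C. Colonies were counted against time. Three repeats.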

Series [4] deals with E. coli. Nature of the series: Membrane depolarization study, DiSC3. Type of series: cell-based, Escherichia coli. The conditions noted are these: 0.5 ×, 1 ×, 2 × and 4 × MIC.
Series [5] relates to MRSA. Nature of the series: Time-kill study, MRSA. As to conditions: concentrations of 24 and 48 μg/mL. Type of series: cell-based, Staphylococcus aureus. Put shortly:
as §1

The test system of series [6] is MRSA. The class given is cell-based, Staphylococcus aureus. The conditions noted are these: not told.
Series [7] has as its system MRSA. In words: Fluorescence microscopy. The class given is cell-based, Staphylococcus aureus. The conditions noted are these: 2 × MIC, 2 h.
The test system of series [8] is MRSA. In words: TEM study, MRSA. The class given is cell-based, Staphylococcus aureus. As to conditions: 6 μg/mL, 2 h. The method, boiled down:
(§2)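 Cells were prepared at 10^6 CFU/mL as for MIC testing and treated with the test compound for 2 h at 37 °C; untreated controls ran alongside. Cells were pelleted, washed three times in PBS and resuspended in deionised water. They were dropped on grids, blotted, dried 30 s at 50 °C under vacuum, and imaged by TEM at 60 kV.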

Series [9] has as its system E. coli. In words: Inner membrane permeabilization. Type of series: cell-based, Escherichia coli. The conditions noted are these: 2-fold MIC. The method, boiled down:
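Mid-log E. coli was pelleted at 1000g, washed three times and resuspended to 10^6 CFU/mL in 5 mM HEPES/5 mM glucose (1:1). It was mixed with PI from a 10 μM solution. Fluorescence (ex 535, em 617 nm) was read every 2 min for about 8 min. The test compound was then added and reading continued for 12 min. The negative control received water. Three repeats.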

Series [10] has as its system E. coli. In words: TEM study, E. coli. Type of series: cell-based, Escherichia coli. As to conditions: 12 μg/mL, 2 h. The method, boiled down:
as §2

Series [11] relates to MRSA. In words: Drug resistance study. The class given is cell-based, Staphylococcus aureus. The conditions noted are these: 13 passages.

Each structure is given as a SMILES string.

Consider `CCCCCC(=O)N[C@@H](CCCCN)CN1CC(=O)N(c2ccc(N3CN(C[C@H](CCCCN)NC(=O)CCCCC)CC3=O)cc2)C1` [Compound 1, N,N'-((2S,2'S)-(1,4-Phenylenebis(4-oxoimidazolidine-3,1-diyl))-bis(6-aminohexane-1,2-diyl))dihexan amide], for which the “Hemolysis (HC50)” value in the series with red blood cells of mice is above 250 µg/mL. On to `CCCCCCCC(=O)N[C@@H](CCCCN)CN1CC(=O)N(c2ccc(N3CN(C[C@H](CCCCN)NC(=O)CCCCCCC)CC3=O)cc2)C1` [Compound 2, N,N'-((2S,2'S)-(1,4-Phenylenebis(4-oxoimidazolidine-3,1-diyl))-bis(6-aminohexane-1,2-diyl))dioctan amide], for which, in the series on red blood cells of mice, the “Hemolysis (HC50)” value is above 250 µg/mL. As a reminder, the inhibition is the share of the control response that was lost under treatment. Regarding `CCCCCCCCCC(=O)N[C@@H](CCCCN)CN1CC(=O)N(c2ccc(N3CN(C[C@H](CCCCN)NC(=O)CCCCCCCCC)CC3=O)cc2)C1` [Compound 3, N,N'-((2S,2'S)-(1,4-Phenylenebis(4-oxoimidazolidine-3,1-diyl))-bis(6-aminohexane-1,2-diyl))bis(decanamide)], the inhibition at 3 µg/mL in [1] is above 55%. Besides, the “DAPI/PI staining of E. coli (membrane integrity)” value in the series with E. coli [2] was “blue and red fluorescence were all observed”. For the same compound, the “Time required for eradicating E. coli” value in the series on E. coli [3] is reported as 30 min. In the series on E. coli [4], the “Membrane depolarization, DiSC3(5) fluorescence intensity” value is “increase in a concentration-dependent manner”. Also, the “Time to thoroughly eliminate MRSA” value with MRSA [5] is reported as at most 60 min. Further, the “Inner membrane permeabilization of MRSA (PI fluorescence)” value with MRSA [6] was “permeabilized fast”. In the series on red blood cells of mice, the “Hemolysis (HC50)” value was above 250 µg/mL. Besides, the “DAPI/PI staining of MRSA (membrane integrity)” value in the series on MRSA [7] was “blue and red fluorescence were all observed”. Moreover, in the series with MRSA [8], the “Cell membrane morphology of MRSA (TEM)” value is “their membrane was all dispersed”. Moreover, the “Inner membrane permeabilization of E. coli (PI fluorescence)” value in the series with E. coli [9] is on record as “permeabilized fast”. The “Cell membrane morphology of E. coli (TEM)” value with E. coli [10] was “their membrane was all dispersed”. In addition, the “Fold increase in MIC toward MRSA” value in the series with MRSA [11] is on record as “remained almost unchanged”. In the case of `CCCCCCCCCCCC(=O)N[C@@H](CCCCN)CN1CC(=O)N(c2ccc(N3CN(C[C@H](CCCCN)NC(=O)CCCCCCCCCCC)CC3=O)cc2)C1` [Compound 4, N,N'-((2S,2'S)-(1,4-Phenylenebis(4-oxoimidazolidine-3,1-diyl))-bis(6-aminohexane-1,2-diyl))didodecanamide], in the series on red blood cells of mice, the “Hemolysis (HC50)” value was above 250 µg/mL.

`CCCCCCCCCCCCCC(=O)N[C@@H](CCCCN)CN1CC(=O)N(c2ccc(N3CN(C[C@H](CCCCN)NC(=O)CCCCCCCCCCCCC)CC3=O)cc2)C1` [Compound 5, N,N'-((2S,2'S)-(1,4-Phenylenebis(4-oxoimidazolidine-3,1-diyl))-bis(6-aminohexane-1,2-diyl))ditetradecanamide]: the “Hemolysis (HC50)” value with red blood cells of mice is above 250 µg/mL. On to `CCCCCCCCCCCCCCCC(=O)N[C@@H](CCCCN)CN1CC(=O)N(c2ccc(N3CN(C[C@H](CCCCN)NC(=O)CCCCCCCCCCCCCCC)CC3=O)cc2)C1` [Compound 6, N,N'-((2S,2'S)-(1,4-Phenylenebis(4-oxoimidazolidine-3,1-diyl))-bis(6-aminohexane-1,2-diyl))dipalmitamide], for which, in the series with red blood cells of mice, the “Hemolysis (HC50)” value was above 250 µg/mL. Take `NCCCC[C@@H](CN1CC(=O)N(c2ccc(N3CN(C[C@H](CCCCN)NC(=O)CC45C[C@H]6C[C@@H](C4)C[C@@H](C5)C6)CC3=O)cc2)C1)NC(=O)CC12C[C@H]3C[C@@H](C1)C[C@@H](C2)C3` [Compound 7, N,N'-((2S,2'S)-(1,4-Phenylenebis(4-oxoimidazolidine-3,1-diyl))-bis(6-aminohexane-1,2-diyl))bis(2-((3S,5S,7S)-adamantan-1-yl)-acetamide)]: in the series on red blood cells of mice, the “Hemolysis (HC50)” value was above 250 µg/mL.

Consider `NCCCC[C@@H](CN1CC(=O)N(c2ccc(N3CN(C[C@H](CCCCN)NC(=O)Cc4ccc5ccccc5c4)CC3=O)cc2)C1)NC(=O)Cc1ccc2ccccc2c1` [Compound 8, N,N'-((2S,2'S)-(1,4-Phenylenebis(4-oxoimidazolidine-3,1-diyl))-bis(6-aminohexane-1,2-diyl))bis(2-(naphthalen-2-yl)acetamide)], for which, in the series with red blood cells of mice, the “Hemolysis (HC50)” value is above 250 µg/mL.

With `NCCCC(=O)N[C@@H](Cc1ccccc1)CN1CC(=O)N(c2ccc(N3CN(C[C@H](Cc4ccccc4)NC(=O)CCCN)CC3=O)cc2)C1` [Compound 9, N,N'-((2S,2'S)-(1,4-Phenylenebis(4-oxoimidazolidine-3,1-diyl))-bis(3-phenylpropane-1,2-diyl))bis(4-aminobutanamide)], in the series with red blood cells of mice, the “Hemolysis (HC50)” value is above 250 µg/mL. With `CCCCCCCCCC(=O)N[C@@H](Cc1ccccc1)CN1CC(=O)N(c2ccc(N3CN(C[C@H](Cc4ccccc4)NC(=O)CCCCCCCCC)CC3=O)cc2)C1` [Compound 10, N,N'-((2S,2'S)-(1,4-Phenylenebis(4-oxoimidazolidine-3,1-diyl))-bis(3-phenylpropane-1,2-diyl))bis(decanamide)], the “Hemolysis (HC50)” value in the series on red blood cells of mice was above 250 µg/mL. For the compound `CCCCCCCCCC(=O)N[C@@H](CCCCN)CNCC(=O)Nc1ccc(NC(=O)CNC[C@H](CCCCN)NC(=O)CCCCCCCCC)cc1` [Compound 11, N,N'-((2S,2'S)-(((1,4-Phenylenebis(azanediyl))bis(2-oxoethane-2,1-diyl))bis(azanediyl))bis(6-aminohexane-1,2-diyl))bis-(decanamide)], the “Hemolysis (HC50)” value in the series with red blood cells of mice was above 250 µg/mL. Consider `CCn1cc(C(=O)O)c(=O)c2cc(F)c(N3CCNCC3)cc21` [norfloxacin, reference compound], for which the “Fold increase in MIC toward MRSA” value in the series with MRSA [11] is reported as “more than 22 fold”.
